The values below come from ChEMBL document CHEMBL1140890, “Ivermectin-derived leishmanicidal compounds” (Bioorg Med Chem, 2009).

Usually pIC50 stands for the negative decadic logarithm of the IC50, by convention in mol/L.

Assay [1] can be described thus: Cytotoxicity against mouse peritoneal macrophages assessed as LDH release after 48 hrs. In kind it is cell-based, Macrophage. Summed up: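 Mouse peritoneal macrophages at 2 × 10⁶ cells/well, 48 h at 37 °C in DMEM + 5% HIFCS with compound at 0, 10, 30, 90 µM in 0.5% DMSO. LDH released into medium measured by kit. Maximum and minimum release set by 2% Triton X-100 and 0.5% DMSO; means of triplicates.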
(LDH in the medium is a marker of cell lysis.)

Assay [2] has as its system Leishmania amazonensis. In words: Antileishmanial activity against GFP-tagged Leishmania amazonensis Josefa amastigotes infected in mouse peritoneal macrophages after 72 hrs by fluorimetric assay. In kind it is functional, organism-based. Summed up: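 Mouse peritoneal macrophages at 2 × 10⁶ cells/well, allowed to adhere, then infected 4 h at 37 °C with 10⁷ GFP-transfected fluorescent promastigotes. Free parasites washed off; cultured a further 72 h with compound at 0, 10, 30, 90 µM in 0.5% DMSO. Fluorescence read as for promastigotes. Maximum and minimum inhibition set by uninfected and untreated infected cells; means of triplicates.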

Assay [3] has as its system Leishmania amazonensis. In words: Antileishmanial activity against GFP-tagged Leishmania amazonensis Josefa promastigotes after 72 hrs by fluorimetric assay. In kind it is functional, organism-based. Summed up: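 GFP-transfected promastigotes (kept in DMEM + 10% HIFCS at 27 °C, periodically re-isolated from infected mice) seeded at 5 × 10⁵ cells/ml in DMEM, 5% HIFCS, 0.5% DMSO. Exposed to 0, 10, 30, 90 µM for 72 h at 27 °C. Fluorescence read at […] / 538 nm emission; IC50 from means of triplicates.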

Assay [4] can be described thus: Selectivity index, ratio of IC50 for mouse peritoneal macrophages to IC50 for Leishmania amazonensis Josefa amastigotes. Summed up:
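Macrophage LDH-release IC50 divided by intracellular amastigote IC50.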

Where [5] appears, read: Leishmania amazonensis, Josefa, 72 h.

pIC50: −log10 of the molar value.

As to `CCOC(=O)[C@@H]1C=C(C)[C@@H](O)[C@H]2OC/C(=C\CO)[C@]21O` [SOUTHERN DIOL], the negative-log IC50 (pIC50) in assay [1] (Mus musculus, Macrophage, 48 h) was < 4.05; with Leishmania amazonensis [2] (setting [5]) it was 4.41; in the assay with Leishmania amazonensis [3] (setting [5]), < 4.05. Further, the “Ratio IC50” value in assay [4] is recorded as >2.3.

On to IVERMECTIN [listing 1 of 2 here], for which the values for the pIC50 (in assay [1] (macrophage); in the assay with Leishmania amazonensis [2]; with Leishmania amazonensis [3]) were 4.14, 5.30 and 5.15, respectively.

For the compound “D-glutonic acid, 2,4:2',4'-O-[oxybis-(oxidostibylidyne)]bis-, trisodium salt, nonahydrate”, in assay [4], the Ratio IC50 was > 5.

Regarding `CC[C@H](C)[C@H]1O[C@]2(CC[C@@H]1C)C[C@@H](O)C[C@@H](C/C=C(\C)[C@@H](O[C@H]1C[C@H](OC)[C@@H](O[C@H]3C[C@H](OC)[C@@H](O)[C@H](C)O3)[C@H](C)O1)[C@@H](C)CO)O2`, the negative logarithm of the IC50 (pIC50) in assay [1] (Mus musculus, Macrophage, 48 h) was 4.26; in the assay with Leishmania amazonensis [2] (setting [5]), 4.88; in the assay with Leishmania amazonensis [3] (setting [5]), 4.77. In addition, the “Ratio IC50” value in assay [4] was found to be 4.2.

With `CC[C@H](C)[C@H]1O[C@]2(CC[C@@H]1C)C[C@@H](O)C[C@@H](CCO)O2` [SPIRODIOL], the negative logarithm of the IC50 (pIC50) in assay [1] (Mus musculus, Macrophage, 48 h) was < 4.05; with Leishmania amazonensis [2] (setting [5]), 4.26; in the assay with Leishmania amazonensis [3] (setting [5]), < 4.05. For the same compound, the “Ratio IC50” value in assay [4] is listed as >1.7.

Take `CC[C@H](C)[C@H]1O[C@]2(CC[C@@H]1C)C[C@@H]1C[C@@H](C/C=C(\C)[C@@H](O)[C@@H](C)/C=C/C=C3\CO[C@@H]4[C@H](O)C(C)=C[C@@H](C(=O)O1)[C@]34O)O2` [IVM AGLYCONE]: the pIC50 in assay [1] (Mus musculus, Macrophage, 48 h) was < 4.05; with Leishmania amazonensis [2] (setting [5]) it was 4.49; with Leishmania amazonensis [3] (setting [5]), 5.08. The “Ratio IC50” value in assay [4] is >2.8.

Regarding `CO[C@H]1C[C@H](O[C@H]2[C@H](C)O[C@@H](O[C@H](C(C)O)[C@@H](C)CO)C[C@@H]2OC)O[C@@H](C)[C@@H]1O` (some centres undefined), the pIC50 is 4.06 in assay [1] (Mus musculus, Macrophage, 48 h); < 4.05 in the assay with Leishmania amazonensis [2] (setting [5]); < 4.05 in the assay on Leishmania amazonensis [3] (setting [5]). In assay [4], the “Ratio IC50” value is <1.

Take `CCOC(=O)C1=C[C@H](C)[C@@H](O)[C@H]2OC/C(=C\C=C\[C@H](C)[C@H](O[C@H]3C[C@H](OC)[C@@H](O[C@H]4C[C@H](OC)[C@@H](O)[C@H](C)O4)[C@H](C)O3)/C(C)=C/C[C@@H]3C[C@H](O)C[C@]4(CC[C@H](C)[C@@H]([C@@H](C)CC)O4)O3)[C@@]12O`: the negative-log IC50 (pIC50) in assay [1] (Mus musculus, Macrophage, 48 h) was 4.57; in the assay with Leishmania amazonensis [2] (setting [5]), 5.34; with Leishmania amazonensis [3] (setting [5]), 5.55. Further, the “Ratio IC50” value in assay [4] was found to be 5.8.

In the case of `CC[C@H](C)[C@H]1O[C@]2(CC[C@@H]1C)C[C@@H]1C[C@@H](C/C=C(\C)[C@@H](O[C@H]3C[C@H](OC)[C@@H](O)[C@H](C)O3)[C@@H](C)/C=C/C=C3\CO[C@@H]4[C@H](O)C(C)=C[C@@H](C(=O)O1)[C@]34O)O2`, the negative logarithm of the IC50 (pIC50) in assay [1] (Mus musculus, Macrophage, 48 h) is < 4.05; with Leishmania amazonensis [2] (setting [5]), 4.53; in the assay with Leishmania amazonensis [3] (setting [5]), 5.11. Also, in assay [4], the “Ratio IC50” value is >3.

In the case of `C[C@@H]1[C@H](O)[C@@H](C)/C=C/C=C/C=C/C=C/C=C/C=C/C=C/[C@H](O[C@@H]2O[C@H](C)[C@@H](O)[C@H](N)[C@@H]2O)C[C@@H]2O[C@](O)(C[C@@H](O)C[C@@H](O)[C@H](O)CC[C@@H](O)C[C@@H](O)CC(=O)O[C@H]1C)C[C@H](O)[C@H]2C(=O)O` [AMPHOTERICIN B], the pIC50 in the assay with Leishmania amazonensis [3] (setting [5]) was 5.36.

With `CC[C@H](C)[C@H]1O[C@]2(CC[C@@H]1C)C[C@@H]1C[C@@H](C/C=C(\C)[C@@H](O[C@H]3C[C@H](OC)[C@@H](O[C@H]4C[C@H](OC)[C@@H](O)[C@H](C)O4)[C@H](C)O3)[C@@H](C)/C=C/C=C3\CO[C@@H]4[C@H](O)[C@@H](C)C=C(C(=O)O1)[C@]34O)O2`, the pIC50 was 4.18 in assay [1] (Mus musculus, Macrophage, 48 h); 5.44 with Leishmania amazonensis [2] (setting [5]); 4.86 in the assay on Leishmania amazonensis [3] (setting [5]). Moreover, the “Ratio IC50” value in assay [4] is on record as 18.2.

Regarding `CCOC(=O)[C@@H]1C=C(C)[C@@H](O)[C@H]2OC/C(=C\C=C\[C@H](C)[C@H](O[C@H]3C[C@H](OC)[C@@H](O[C@H]4C[C@H](OC)[C@@H](O)[C@H](C)O4)[C@H](C)O3)/C(C)=C/C[C@@H]3C[C@H](O)C[C@]4(CC[C@H](C)[C@@H]([C@@H](C)CC)O4)O3)[C@]21O`, the pIC50 in assay [1] (Mus musculus, Macrophage, 48 h) was 4.37; in the assay on Leishmania amazonensis [2] (setting [5]), 5.19; in the assay on Leishmania amazonensis [3] (setting [5]), 4.97. Further, the Ratio IC50 in assay [4] was 6.6.

On to IVERMECTIN [listing 2 of 2 here], for which the Ratio IC50 in assay [4] amounted to 14.5.

As to `CC[C@H](C)[C@H]1O[C@]2(CC[C@@H]1C)C[C@@H](O)C[C@@H](C/C=C(\C)[C@@H](O)[C@@H](C)CO)O2` [NORTHERN AGLYCONE], the negative-log IC50 (pIC50) is < 4.05 in assay [1] (Mus musculus, Macrophage, 48 h); 4.52 in the assay on Leishmania amazonensis [2] (setting [5]); < 4.05 with Leishmania amazonensis [3] (setting [5]). For the same compound, the “Ratio IC50” value in assay [4] is listed as >3.

`CCOC(=O)C1=C[C@H](C)[C@@H](O)[C@H]2OC/C(=C\CO)[C@@]12O`: the pIC50 in assay [1] (Mus musculus, Macrophage, 48 h) was < 4.05; in the assay on Leishmania amazonensis [2] (setting [5]), 4.86; in the assay with Leishmania amazonensis [3] (setting [5]), < 4.05. For the same compound, the “Ratio IC50” value in assay [4] is recorded as >6.5.

Consider `CC[C@H](C)[C@H]1O[C@]2(CC[C@@H]1C)C[C@@H](O)C[C@@H](C/C=C(\C)[C@@H](O[C@H]1C[C@H](OC)[C@@H](O)[C@H](C)O1)[C@@H](C)CO)O2` [NORTHERN MONOSACCHARIDE], for which the negative-log IC50 (pIC50) was 4.49 in assay [1] (Mus musculus, Macrophage, 48 h); 4.38 in the assay on Leishmania amazonensis [2] (setting [5]); 4.18 in the assay with Leishmania amazonensis [3] (setting [5]). In addition, the “Ratio IC50” value in assay [4] is 0.8.
